From ChEMBL document CHEMBL1124702, “Synthesis and pharmacological evaluation of a series of dibenzo[a,d]cycloalkenimines as N-methyl-D-aspartate antagonists” (J Med Chem, 1990) come the findings set out here.

Test [1] relates to Mus musculus. Nature of the test: Inhibition of N-Methyl-D,L-aspartate induced convulsions in mice following 500 mg/kg i.p. It is filed as functional. The note with it: ip, route intraperitoneal.
Test [2] deals with Glutamate NMDA receptor. Nature of the test: Inhibition of N-methyl-D-aspartate glutamate receptor (NMDA receptor) from homogenized rat brain membrane, using [3H]-MK-801 as a radioligand. An outline of the steps:
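Male Sprague-Dawley rat (200-300 g) cortical membranes, washed and preincubated 20 min at 23 °C in 5 mM Tris-HCl pH 7.4. Duplicate aliquots (ca. 0.75 mg protein) incubated 60 min at 23 °C with displacer plus [3H]-(+)-10 added as 100 µL of 50 nM stock. Filter-bound radioactivity counted by liquid scintillation; Ki reported.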

Test [3] deals with T1, Glutamate NMDA receptor (Rattus norvegicus) (UniProt P35439+Q00959+Q00960+Q00961+Q62645+Q8VHN2+Q9R1M7). The experiment in a line: Antagonistic activity against N-methyl-D-aspartate glutamate receptor from rat cortical slice. Type of test: functional. An outline of the steps:
(§1)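 Greased-gap recording of NMDA-induced population depolarizations in rat cortical slices. An NMDA concentration-response curve was run, then repeated with antagonist present. Apparent Kb = antagonist concentration/(CR-1), with CR taken at the midpoint of the control curve. If the curve flattened, a lower antagonist concentration was tried. Failing that, the threshold concentration giving significant antagonism was used.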

For test [4], the system named is Mus musculus. Nature of the test: Tested for inhibition of convulsions induced by N-Methyl-D,L-aspartate (NMDLA), after sc administration of a dose of […] in mice. Type of test: functional. The note with it: route subcutaneous. The method in brief: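 Test drug given iv 15 min before the convulsant. NMDLA given at 500 mg/kg, sc or ip. Separately, NMDA given sc at 400 mg/kg. Anticonvulsant ED50 determined.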

Test [5] has as its target T1, Glutamate NMDA receptor (Rattus norvegicus). The experiment in a line: Antagonistic activity against N-methyl-D-aspartate glutamate receptor from rat cortical slice was determined (expt.1). It is filed as functional. An outline of the steps:
as §1

Test [6] has the same target. Nature of the test: Antagonistic activity against N-methyl-D-aspartate glutamate receptor from rat cortical slice was determined (expt.2). Type of test: functional. The method in brief:
as §1

The ED50 is the dose at which the effect has come halfway, by size or by number of responders. Low values mean an effect at a small dose, high ones a need for a large dose. The term Ki denotes the dissociation constant of the complex between target and ligand, obtained from inhibition or displacement. In general, Kb refers to the equilibrium dissociation constant of an antagonist, usually derived from a functional assay. In test [1], `CC12NC(Cc3ccccc31)c1ccc(O)cc12` (stereo not drawn) returned an ED50 of 0.43 mg/kg. This molecule also registered a Ki in test [2] of 23 nM. For the same molecule, the Kb in test [3] is 130 nM.
`CC12NC(c3ccccc31)[C@@H](F)c1ccccc12` (stereo partly drawn): in test [1], the ED50 was 1.27 mg/kg. The molecule further returned a Ki in test [2] of 11 nM. Also, the Kb in test [3] amounted to 230 nM.
On to `CC12NC(Cc3ccc(Br)cc31)c1ccccc12` (stereo in doubt; 88), for which the ED50 was 1.42 mg/kg in test [4] and 1.25 mg/kg in test [1]. In test [2], this molecule registered a Ki of 80 nM.
The molecule `FCC12NC(Cc3ccccc31)c1ccccc12` (stereo not drawn) returned an ED50 in test [1] of 2.55 mg/kg. In test [2], this molecule registered a Ki of 160 nM. The Kb in test [3] amounted to 720 nM.
`CC12NC(Cc3ccc(CO)cc31)c1ccccc12` (stereo not drawn) registered an ED50 in test [1] of 1.19 mg/kg. In test [2], this molecule registered a Ki of 137 nM. The molecule further returned a Kb in test [3] of 270 nM.
For the molecule `CC12NC(Cc3ccc(O)cc31)c1ccccc12` (stereo not drawn), the inhibition constant Ki in test [2] turned out to be 18 nM. For the same molecule, the Kb amounted to 240 nM in test [5] and 510 nM in test [6].
